Assays:
[1] = Displacement of [3H]AL-11 from IRAP of CHO-K1 cell membrane after 30 mins by scintillation counting in presence of 30 mM EDTA and 600 uM 1,10-Phenantrone; assay type: cell membranes, Cricetulus griseus
Method in brief: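 CHO-K1 membranes with endogenous IRAP (4 × 10⁵ cells) in 50 mM Tris-HCl pH 7.4 buffer were preincubated 40 min at 37 °C with compound (10⁻⁹–10⁻⁵ M final) without chelators. [³H]AL-11 (3 nM final) was then added with EDTA/1,10-Phe (final 5 mM/100 μM) for 30 min at 37 °C. Unlabeled Ang IV defined nonspecific binding. Bound radioactivity was collected on BSA-soaked GF/B filters and β-counted. Runs were ≥2× in duplicate. IC50 came from nonlinear regression and Ki from Cheng–Prusoff using the [³H]AL-11 KD.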

[2] = Displacement of [3H]AL-11 from IRAP of CHO-K1 cell membrane preincubated for 40 mins in presence of 30 mM EDTA and 600 uM 1,10-Phenantrone after 30 mins by scintillation counting; assay type: cell membranes, Cricetulus griseus
Method in brief: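 Chelators EDTA (5 mM final) and 1,10-phenanthroline (100 μM final) were present both in the 40 min, 37 °C preincubation of CHO-K1 membranes (4 × 10⁵ cells, 50 mM Tris-HCl pH 7.4) with compound (10⁻⁹–10⁻⁵ M) and during the binding step. Binding was 30 min at 37 °C with 3 nM [³H]AL-11, with unlabeled Ang IV for nonspecific binding. Read-out was GF/B filtration and β-counting, ≥2 experiments in duplicate. IC50 came from nonlinear regression and Ki via Cheng–Prusoff.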

Aminopeptidase N = Aminopeptidase N (Homo sapiens, UniProt P15144); experiment: Inhibition of catalytic activity of recombinant human AP-N transfected in human HEK-293 cells assessed as cleavage of substrate L-leucine-p-nitroanilide to L-leucine and p-nitroaniline measured every 5 mins for 10 to 50 mins by spectrophotometric analysis; assay type: cell-based, HEK293
Chain of Aminopeptidase N (P15144 whole entry): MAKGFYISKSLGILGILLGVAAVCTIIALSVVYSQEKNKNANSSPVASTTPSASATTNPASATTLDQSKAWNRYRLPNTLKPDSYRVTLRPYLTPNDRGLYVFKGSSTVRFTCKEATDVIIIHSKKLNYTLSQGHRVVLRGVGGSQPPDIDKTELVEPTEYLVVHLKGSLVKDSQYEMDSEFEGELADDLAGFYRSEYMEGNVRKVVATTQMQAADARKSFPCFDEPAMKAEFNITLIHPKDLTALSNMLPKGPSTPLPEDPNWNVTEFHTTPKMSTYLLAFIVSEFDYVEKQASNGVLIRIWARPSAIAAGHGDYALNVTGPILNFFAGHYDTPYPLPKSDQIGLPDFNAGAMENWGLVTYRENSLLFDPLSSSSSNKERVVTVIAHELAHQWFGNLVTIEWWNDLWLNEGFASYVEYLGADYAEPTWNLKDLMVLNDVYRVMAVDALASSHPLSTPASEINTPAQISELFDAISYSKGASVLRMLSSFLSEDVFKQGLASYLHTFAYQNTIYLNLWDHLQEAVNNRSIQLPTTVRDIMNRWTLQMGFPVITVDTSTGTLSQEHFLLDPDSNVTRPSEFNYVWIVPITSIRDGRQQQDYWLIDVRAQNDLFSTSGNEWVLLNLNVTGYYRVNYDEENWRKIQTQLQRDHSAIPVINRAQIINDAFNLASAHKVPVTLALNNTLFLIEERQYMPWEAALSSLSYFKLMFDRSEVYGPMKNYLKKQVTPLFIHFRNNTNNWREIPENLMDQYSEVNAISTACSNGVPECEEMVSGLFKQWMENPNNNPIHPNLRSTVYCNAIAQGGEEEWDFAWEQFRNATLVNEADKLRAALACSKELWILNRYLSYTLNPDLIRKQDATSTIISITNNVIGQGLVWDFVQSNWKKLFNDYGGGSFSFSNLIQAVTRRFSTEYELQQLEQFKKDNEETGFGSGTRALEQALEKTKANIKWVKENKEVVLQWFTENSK

Structure (SMILES) | Ki [1] [nM] | Ki [2] [nM] | Ki (Aminopeptidase N) [nM]
N[C@H]1CC/C=C/CC[C@@H](C(=O)NCc2ccccc2CC(=O)O)NC(=O)C[C@H](Cc2ccc(O)cc2)NC1=O | 9.8 | 74.2 | –
CN1C(=O)[C@@H](N)CCC/C=C/CC[C@@H](C(=O)NCc2ccccc2)NC(=O)[C@@H]1Cc1ccc(O)cc1 | – | – | > 100000
N[C@H]1CC/C=C/CC[C@@H](C(=O)NCc2ccccc2)NC(=O)[C@H](Cc2ccccc2)NC1=O | 719 | 3520 | –
CN1C(=O)[C@@H](N)CCCC/C=C/C[C@@H](C(=O)NCc2ccccc2)NC(=O)[C@@H]1Cc1ccc(O)cc1 | – | – | > 100000
N[C@H]1CC/C=C/CC[C@@H](C(=O)NCc2ccccc2CC(=O)O)NC(=O)[C@H](Cc2ccc(O)cc2)NC1=O | 36.8 | 450 | –
CN1C(=O)[C@@H](N)CCCC/C=C\C[C@@H](C(=O)NCc2ccccc2)NC(=O)[C@@H]1Cc1ccc(O)cc1 | – | – | > 100000
N[C@H]1CC/C=C\CC[C@@H](C(=O)NCc2ccccc2CC(=O)O)NC(=O)[C@H](Cc2ccc(O)cc2)NC1=O | 24.8 | 568 | –
N[C@H]1CC/C=C\CC[C@@H](C(=O)NCc2ccccc2)NC(=O)[C@H](Cc2ccccc2)NC1=O | 287 | 3470 | –
N[C@H]1CCCC/C=C/C[C@@H](C(=O)NCc2ccccc2CC(=O)O)NC(=O)[C@H](Cc2ccc(O)cc2)NC1=O | 46.8 | 133 | –
N[C@H]1CCCCCC[C@@H](C(=O)NCc2ccccc2CC(=O)O)NC(=O)[C@H](Cc2ccc(O)cc2)NC1=O | 28.9 | 631 | –
CN1C(=O)[C@@H](N)CCC/C=C\CC[C@@H](C(=O)NCc2ccccc2)NC(=O)[C@@H]1Cc1ccc(O)cc1 | – | – | > 100000
N[C@H]1CCCCCCC[C@@H](C(=O)NCc2ccccc2CC(=O)O)NC(=O)[C@H](Cc2ccc(O)cc2)NC1=O | 12.5 | 517 | –

Source: ChEMBL document CHEMBL1782022, “Potent macrocyclic inhibitors of insulin-regulated aminopeptidase (IRAP) by olefin ring-closing metathesis” (J Med Chem, 2011)
